Compounds with a hit are over-represented: about 2.9% of the library has one in this group of screens.
SENP7 block: SENP7 protease inhibition | hit rate 1.5% among 330,000 | inhibition, % at 5 µM | recombinant SENP7, Z-RLRGG-aminoluciferin luminescence, 40 min | Q9BQF6;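 active = inhibition above about 50% at the single test dose, limit read from the data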;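 note: plate controls were DMSO with enzyme for no effect and no enzyme buffer wells for full effect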
Target sequence (Q9BQF6 706-1050 limits assumed): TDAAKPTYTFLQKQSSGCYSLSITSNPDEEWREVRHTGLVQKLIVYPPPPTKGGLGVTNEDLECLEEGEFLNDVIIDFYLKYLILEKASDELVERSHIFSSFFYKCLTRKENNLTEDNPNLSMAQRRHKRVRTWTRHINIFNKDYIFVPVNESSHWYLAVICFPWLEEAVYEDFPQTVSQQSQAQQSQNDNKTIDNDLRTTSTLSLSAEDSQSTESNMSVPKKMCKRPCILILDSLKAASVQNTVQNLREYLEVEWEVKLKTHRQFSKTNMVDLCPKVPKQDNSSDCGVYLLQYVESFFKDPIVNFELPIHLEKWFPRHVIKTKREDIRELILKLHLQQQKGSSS
SENP8 block-1: SENP8 protease inhibition; hit rate 1.2% among 330,000; Q96LD8; AID 2540; inhibition, % at 10 µM; purified SENP8, Z-RLRGG-aminoluciferin cleavage, luminescence; in the data active = inhibition above about 50%
SENP8 block-2: blocks human SENP8 cleavage of Nedd8 substrate; hit rate 0.64% among 360,000; recombinant SENP8, Nedd8 substrate fluorescence; AID 602440; Q96LD8; inhibition, % at 20 µM; in the data active = inhibition mostly above about 40%, no sharp cut-off; inactive = mostly below about 27%
SENP1 inh: blocks the human SENP1 SUMO protease catalytic domain; Q9P0U3; recombinant SENP1 catalytic domain, CyPet-SUMO1-YPet FRET cleavage; inhibition, % at 10 µM; hit rate 0.21% among 360,000;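 active = inhibition at least 30% at 10 µM, raw YFP signal under a set limit, fluorescence ratio 0.5 to 1.5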;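 note: 0% = enzyme with DMSO and 100% = no enzyme wells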
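Assay system – human recombinant His6-tagged SENP1 catalytic domain enzyme · Input – SENP1 enzyme, 20 pM final · Buffer or medium – Tris pH 8 buffer plus EDTA, NaCl, BME, BSA, NP40, catalase · Schedule – 50 min reaction at room temperature · Technique – FRET read of cyan and yellow fluorescence · Control set – no-enzyme wells low, DMSO-plus-enzyme wells high control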
HSP90 refold inh: inhibitors of HSP90 luciferase refolding in rabbit reticulocyte lysate; AID 1789; hit rate 0.91% among 290,000; inhibition, % at 5.6 µM; luciferase refolding luminescence, 3 h;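 active = inhibition above the screen-wide mean plus 3 SD, computed separately per campaign, cut at about 16% in these data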;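 note: 0% = DMSO wells and 100% = 60 µM geldanamycin wells; inhibitors lower the luminescence because luciferase stays unfolded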
SENP6 inh: blocks the human protease SENP6; Q9GZR1; Recombinant SENP6 catalytic domain, aminoluciferin luminescence; inhibition, % at 10 µM; hit rate 1.8% among 330,000; AID 2599;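 active = inhibition above about 50% at the single tested dose, limit read from the data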;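 note: plate controls were DMSO wells with enzyme for no effect and DMSO wells lacking enzyme for full effect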
SENP8 conf: confirmation of human SENP8 protease inhibitors. shares compounds with SENP8 block-2. purified SENP8, Nedd8-AMC/pro-Nedd8 cleavage fluorescence, 30 min. AID 624319. inhibition, % at 25 µM. hit rate 15% among 1,400; in the data active = inhibition mostly above about 39%, no sharp cut-off; inactive = mostly below about 34%
Starred values were filed as active, the others as inactive; / = no result given.

SMILES	SENP7 block	SENP8 block-1	SENP8 block-2	SENP1 inh	HSP90 refold inh	SENP6 inh	SENP8 conf
CC1C/C(=N/Nc2ccc([N+](=O)[O-])cc2[N+](=O)[O-])CC(C)(C)C1 (stereo not given)	-3	0	46*	3	0	6	12
O=[N+]([O-])c1ccc(Sc2ccccc2Cl)nc1	-3	-2	40*	0	1	-11	8
CC(C)=CCc1cc([C@@H]2COc3c(ccc4c3C=CC(C)(C)O4)C2)c(O)cc1O	4	-1	48*	-4	/	-9	24
Cc1cccc(NC(=O)c2snc3c(=O)[nH]cnc23)c1	5	15	/	/	1	41	/
CC1CCCC(C)N1C(=O)COC(=O)CCC(=O)c1ccc(F)cc1 (stereo not given)	11	4	7	0	/	21	/
COc1ccc(NC(=O)Nc2nnc(-c3cccs3)s2)cc1	5	2	-134	-3	-2	-4	/
Cc1ccc(S(=O)(=O)Nc2ccc3c(c2)OCCO3)cc1	-2	-3	13	1	2	-1	/
Cc1ccc(Cl)cc1N1CCN(S(=O)(=O)N2CCCCC2)CC1	/	/	13	3	4	/	/
Cc1[nH]n(-c2ccc(F)cc2)c(=O)c1/C=N/c1sc2c(c1C#N)CCCC2	8	8	48*	1	3	11	23
CN(C)c1ccc(NC(=O)c2ccc(Cn3cc([N+](=O)[O-])cn3)cc2)cc1	2	7	44*	6	-3	-10	39
O=C(O)CCc1ccc(-c2ccc(Br)cc2)n1NC(=O)c1ccc([N+](=O)[O-])cc1	5	0	44*	2	2	-10	25
COc1ccc2cc3cc(C(=O)NCCCN4CCC(C)CC4)oc3nc2c1	-13	0	-346	0	-2	9	/
COc1ccc(C(=O)c2cccc(C(=O)c3ccc(OC)c(C)c3)c2)cc1C	1	-2	8	1	-1	3	/
COC(=O)c1csc(S(=O)(=O)N2CCOCC2)c1OC	0	2	7	0	-5	8	/
O=C(COC(=O)c1cccc2c1C(=O)c1ccccc1C2=O)NC1CCCCC1	-7	-7	20	1	0	28	/
CC1CCCC(C)N1C(=O)COC(=O)CNS(=O)(=O)c1ccc2ccccc2c1 (stereo not given)	/	/	12	3	/	/	/
CC(C)(C)c1ccc(-c2noc(-c3ccc4c(c3)CCO4)n2)cc1	2	-20	12	1	-5	-21	/
COc1ccc2nc(NC(=O)c3ccccc3C(=O)O)sc2c1	-7	-1	10	3	-2	-19	/
O=c1oc2ccccc2nc1/C=C(O)/C=C/c1ccc(F)cc1	5	-4	47*	-17	6	2	-3
O=C(O)c1ncsc1-c1ccccc1	-3	-3	43*	1	-1	-12	23
COC(=O)c1ccc(C)cc1C1CN=NC12Cc1cc(C)ccc1C2=O (stereo not given)	/	/	57*	0	/	/	33
CCC(N=c1cc(-c2ccc(OC)c(OC)c2)oc2ccc(C)cc12)C(=O)O (stereo not given)	-2	-4	-409	-45	-2	7	/
COC(=O)CSc1nnc(CNS(=O)(=O)c2ccc(C)cc2)n1C	-3	-1	42*	2	-3	7	-1
Cc1ncc(C[n+]2csc(CCOC(=O)CC3C4CC5CC(C4)CC3C5)c2C)c(N)n1 (stereo not given)	-11	-3	16	1	-1	-13	/
O=C1SCCN1N=Cc1ccc([N+](=O)[O-])o1	/	/	55*	1	/	/	18
COCOc1ccc(C2CC(=O)c3c(OCOC)cc(OCOC)cc3O2)cc1 (stereo not given)	11	-10	54*	-1	/	-14	-2
CCOC(=O)C1CCN(C(=O)Nc2ccc3oc(C)nc3c2)CC1	-4	7	46*	3	0	-9	6
Cc1ccc(C(C#N)c2ccc3c(C(F)(F)F)cc(C(F)(F)F)nc3n2)cc1 (stereo not given)	-3	6	43*	-6	0	-22	11
Cc1cccc(C(=O)N[C@@H]2c3ccccc3C[C@@H]2O)n1	-2	1	1	3	/	-11	/

Screening data from PubChem.
